Common to all, as to assay type: functional, cell-based
Assay [1] in a line: Cytotoxicity against human Bel7402 cells after 72 hrs by alamar blue assay. The settings on record: Bel-7402, 72 h. In outline:
(§1)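 Cells seeded and cultured overnight, then exposed to compound at varying concentrations for 72 h. Cells were then incubated 2-4 h in medium containing 10% Alamar blue, and fluorescence was read at ex 530/em 590 nm. Dose-response curves used at least five concentrations, and IC50 (50% growth inhibition) was taken from these curves. Culture was at 37 °C.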
On the technique in general: Resazurin is reduced to fluorescent resorufin, in cell work by metabolically active cells.

Assay [2] can be described thus: Cytotoxicity against human HL60 cells after 72 hrs by alamar blue assay. To be noted: HL-60, 72 h. The method in brief: as §1
The next assay has as its system SK-BR-3. Put plainly: Cytotoxicity against human SK-BR-3 cells after 72 hrs by alamar blue assay. To be noted: SK-BR-3, 72 h. In outline: as §1
The subject of another assay is MDA-MB-468. Put plainly: Cytotoxicity against human MDA-MB-468 cells after 72 hrs by alamar blue assay. The settings on record: MDA-MB-468, 72 h. In outline:
as §1

In assay [3] the test system is PC-3. Put plainly: Induction of mitotic arrest in human PC3 cells assessed as increase in MPM-2 level at 40 nM after 24 hrs by Western blot method. The method in brief: (§2)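 PC-3 cells were treated 24 h with compound (0.5-4 µM) or taxol (40 nM) as positive control, then lysed in RIPA with PMSF and protease inhibitors. Lysates were run on SDS-PAGE and transferred to PVDF, which was blocked with 5% milk for 1 h. Membranes were probed overnight at 4 °C for MPM-2 (1:1000), phospho-H3 (1:600) or β-actin (1:1000), followed by HRP secondary and chemiluminescence.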
For orientation: In western blotting, separated proteins are transferred to a membrane and probed.

In assay [4] the test system is PC-3. Put plainly: Induction of mitotic arrest in human PC3 cells assessed as increase in supernumerary centrosome formation at 40 nM after 6 hrs using DAPI staining by immunofluorescence-based laser scanning confocal microscopy. In outline: (§3)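 PC-3 cells on confocal dishes were exposed 6 h to compound (2 µM) or taxol (40 nM), then fixed in 4% paraformaldehyde overnight at 4 °C and blocked. They were stained overnight at 4 °C with anti-β-tubulin and anti-γ-tubulin (1:100 each), then 1 h with Alexa Fluor 488/647 secondaries, and co-stained for DNA. Spindles and centrosomes were imaged by confocal microscopy.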

The subject of assay [5] is PC-3. Put plainly: Induction of mitotic arrest in human PC3 cells assessed as increase in multipolar spindle formation at 40 nM after 6 hrs using DAPI staining by immunofluorescence-based laser scanning confocal microscopy. The method in brief:
as §3

Assay [6] relates to PC-3. Put plainly: Induction of mitotic arrest in human PC3 cells assessed as increase in histone H3 phosphorylation at Ser10 at 40 nM after 24 hrs by Western blot method. The method in brief: as §2

Activity calls are given as the source filed them. No cut-off for these calls is given here.

On to `Cc1cc(CNC(=S)SCCC#N)n(C)n1`, for which the IC50 in assay [1] stood at 4.26 µM; in assay [2], 4.17 µM.
Consider `FC(F)(F)c1ccc(-c2nnc(CCSC(=S)NCc3cccnc3)o2)cc1`, for which the IC50 turned out to be 2.4 µM with SK-BR-3, 1.22 µM in assay [1] and 5.49 µM in the assay with MDA-MB-468.
Regarding `S=C(NCc1cccnc1)SCCc1nnc(-c2cc3ccccc3s2)o1`, the IC50 turned out to be 5.32 µM in the assay on SK-BR-3, 6.89 µM in assay [1] and 6.77 µM in the assay on MDA-MB-468.
In the case of `N#CCCSC(=S)NCc1cncs1`, the IC50 in assay [1] amounted to 296 µM; in assay [2] it was 109 µM.
Take `O=C(O)CCSC(=S)NCc1cccnc1`: the IC50 turned out to be 7.97 µM in the assay on SK-BR-3, 7.42 µM in assay [1] and 9.32 µM in the assay on MDA-MB-468.
Consider `S=C(NCc1cccnc1)SCCc1nnc(-c2cccnc2)o1`, for which the concentration for half-maximal inhibition (IC50) with SK-BR-3 stood at 0.8 µM; in assay [1], 1.37 µM; in the assay with MDA-MB-468 it was 3.16 µM.
For `S=C(NCc1cccnc1)SCCc1nc2ccccc2o1` the same measures were 0.82 µM, 2.88 µM and 4.3 µM.
For `Cc1nc(-c2ccccc2)oc1CNC(=S)SCCC#N`, the IC50 in assay [1] was 17.9 µM; in assay [2], 7.88 µM.
For the molecule `S=C(NCc1cccnc1)SCCc1nnc(-c2ccc(Cl)cc2)o1`, the figures for the IC50 (in the assay on SK-BR-3; in assay [1]; with MDA-MB-468) were 0.86 µM, 1.26 µM and 1.98 µM, respectively.
For `Fc1ccccc1-c1nnc(CCSC(=S)NCc2cccnc2)o1` the same measures were 4.69 µM, 5.54 µM and 3.42 µM.
For `COc1ccc(-c2nnc(CCSC(=S)NCc3cccnc3)o2)cc1` the same measures were 2.96 µM, 1.54 µM and 5.22 µM.
For the molecule `N#CCCSC(=S)NCc1nnc(-c2ccccc2)o1`, the IC50 was found to be 25.7 µM in assay [1] and 14.2 µM in assay [2].
Take `CC(=O)CCSC(=S)NCc1cccnc1`: the IC50 was 1.12 µM with SK-BR-3, 3.43 µM in assay [1] and 4.22 µM in the assay with MDA-MB-468.
For `S=C(NCc1cccnc1)SCCc1nnc(-c2ccco2)o1` the same measures were 0.81 µM, 1.59 µM and 3.32 µM.
The corresponding values for `S=C(NCc1cccnc1)SCCc1nnc(-c2ccc3ncccc3c2)o1` are 0.85 µM, 1.79 µM and 1.69 µM.
Take `N#CCCSC(=S)NCc1cccnc1`: the concentration for half-maximal inhibition (IC50) turned out to be 2.84 µM with SK-BR-3, 1.03 µM in assay [1], 9.53 µM in the assay on MDA-MB-468 and 0.74 µM in assay [2].
As to `S=C(NCc1cccnc1)SCCc1nnc(-c2cnccn2)o1`, the IC50 with SK-BR-3 turned out to be 1.29 µM; in assay [1] it was 1.43 µM; in the assay with MDA-MB-468, 1.71 µM.
The corresponding values for `S=C(NCc1cccnc1)SCCc1nnc(-c2ccsc2)o1` are 1.03 µM, 1.23 µM and 3.26 µM.
The corresponding values for `O=[N+]([O-])c1ccc(-c2nnc(CCSC(=S)NCc3cccnc3)o2)cc1` are 1.54 µM, 1.84 µM and 4.6 µM.
The corresponding values for `OCCSC(=S)NCc1cccnc1` are 1.32 µM, 3.65 µM and 6.61 µM.
As for `Cn1cccc1CNC(=S)SCCC#N`, the 50% inhibitory concentration (IC50) amounted to 227 µM in assay [1] and 282 µM in assay [2].
Take `S=C(NCc1cccnc1)SCCc1nc2ccccc2[nH]1`: the values for the 50% inhibitory concentration (IC50) (in the assay with SK-BR-3; in assay [1]; in the assay on MDA-MB-468) were 1.69 µM, 9.3 µM and 11.5 µM, respectively.
The corresponding values for `Cc1cc(-c2nnc(CCSC(=S)NCc3cccnc3)o2)no1` are 1.73 µM, 1.68 µM and 6.14 µM.
For `S=C(NCc1cccnc1)SCCc1nnc(-c2cccs2)o1` the same measures were 1.07 µM, 1.34 µM and 3.41 µM.
On to `O=C(CCSC(=S)NCc1cccnc1)NCc1ccccc1`, for which the IC50 (with SK-BR-3; in assay [1]; with MDA-MB-468) was > 100 µM in each case.
Regarding `CN1CCOc2cc(CNC(=S)SCCC#N)cnc21`, the IC50 came to 327 µM in assay [1] and 82.8 µM in assay [2].
With `S=C(NCc1cccnc1)SCCc1nc2ccccc2s1`, the IC50 with SK-BR-3 turned out to be 1.39 µM; in assay [1] it was 3.56 µM; with MDA-MB-468, 9.71 µM.
For `S=C(NCc1cccnc1)SCCc1nc(-c2ccccc2)no1` the same measures were 1.29 µM, 2.8 µM and 10.1 µM.
Regarding `S=C(NCc1cccnc1)SCCc1nnn[nH]1`, the 50% inhibitory concentration (IC50) was > 100 µM in the assay with SK-BR-3, 57.7 µM in assay [1] and > 100 µM in the assay on MDA-MB-468.
As to `CCCCOC(=O)CCSC(=S)NCc1cccnc1`, the 50% inhibitory concentration (IC50) came out at 4.46 µM in the assay on SK-BR-3, 6.35 µM in assay [1] and 12.8 µM in the assay with MDA-MB-468.
On to `Cc1c(CNC(=S)SCCC#N)cnn1-c1ccccc1`, for which the IC50 in assay [1] is 24.9 µM; in assay [2], 6.05 µM.
For `N#CCCSC(=S)NCc1cnc2ccccc2c1` the same measures were 96.4 µM and 5.18 µM.
As to `O=S(=O)(O)CCCSC(=S)NCc1cccnc1`, the IC50 in the assay with SK-BR-3 was found to be 6.77 µM; in assay [1], 6.59 µM; with MDA-MB-468, 11.1 µM.
For `S=C(NCc1cccnc1)SCCn1nc2ccccc2n1` the same measures were 0.98 µM, 2.66 µM and 11.6 µM.
`CC(=O)O[C@H]1C(=O)[C@@]2(C)[C@H]([C@H](OC(=O)c3ccccc3)[C@]3(O)C[C@H](OC(=O)[C@H](O)[C@@H](NC(=O)c4ccccc4)c4ccccc4)C(C)=C1C3(C)C)[C@]1(OC(C)=O)CO[C@@H]1C[C@@H]2O`: the outcome in the assay on PC-3 [3], with PC-3 [4], in the assay on PC-3 [5] and in the assay with PC-3 [6] was Active.
As for `CCOP(=O)(CCSC(=S)NCc1cccnc1)OCC`, the values for the IC50 (in the assay with SK-BR-3; in assay [1]; in the assay with MDA-MB-468) were 51 µM, 50.8 µM and 60.4 µM, respectively.
With `N#CCCSC(=S)NCc1nnc(-c2ccccc2)s1`, the 50% inhibitory concentration (IC50) is 18.7 µM in assay [1] and 11.8 µM in assay [2].
For the molecule `S=C(NCc1cccnc1)SCCc1nnc(-c2cc[nH]c2)o1`, the IC50 in the assay with SK-BR-3 was determined as 0.82 µM; in assay [1] it was 1.17 µM; with MDA-MB-468, 2.04 µM.
The corresponding values for `NC(=O)CCSC(=S)NCc1cccnc1` are 1.16 µM, 3.33 µM and 4.63 µM.
`N#CCCSC(=S)NCc1cnc(N2CCOCC2)nc1`: the concentration for half-maximal inhibition (IC50) is 22.4 µM in assay [1] and 5.03 µM in assay [2].
Turning to `CC1(C)OB(CCCSC(=S)NCc2cccnc2)OC1(C)C`, the half-inhibitory concentration (IC50) in the assay with SK-BR-3 turned out to be 6.82 µM; in assay [1], 4.27 µM; with MDA-MB-468 it was 6.62 µM.
The corresponding values for `S=C(NCc1cccnc1)SCCc1nnc(-c2ccc3ccccc3n2)o1` are 0.79 µM, 1.95 µM and 3.5 µM.

One may read the IC50 as the midpoint of a concentration-inhibition curve. A high value points to weaker potency in that assay.
